Test results published in ChEMBL document CHEMBL3232791, “Synthesis and antibacterial evaluation of amino acid-antibiotic conjugates” (2014).

Key:
Assay type in all cases: functional
[1] = system: Pseudomonas aeruginosa; assay: Antibacterial activity against Pseudomonas aeruginosa PAO1 assessed as growth inhibition at 40 ug/ml after 16 hrs by spectrophotometric analysis; details: PAO1, 16 h, read-out: GI
Method in brief: (§1)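 Growth inhibition read as OD600 on 300 µL culture samples, with untreated control cultures taken as maximum growth. Percent inhibition = (OD600 control − OD600 treated) × 100 / OD600 control. Parent antibiotics and their conjugates were run in parallel at three concentrations per compound, in biological duplicate.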

[2] = system: Pseudomonas aeruginosa; assay: Antibacterial activity against Pseudomonas aeruginosa PAO1 assessed as growth inhibition at 10 ug/ml after 16 hrs by spectrophotometric analysis; details: PAO1, 16 h, read-out: GI; method in brief: as §1
[3] = system: Staphylococcus aureus; assay: Antibacterial activity against Staphylococcus aureus RN4220 assessed as growth inhibition at 2 ug/ml after 16 hrs by spectrophotometric analysis; details: RN4220, 16 h, read-out: GI; method in brief: as §1
[4] = system: Bacillus subtilis; assay: Antibacterial activity against Bacillus subtilis 168 assessed as growth inhibition at 0.2 ug/ml after 16 hrs by spectrophotometric analysis; details: subsp. subtilis str. 168, 16 h, read-out: GI; method in brief: as §1
[5] = system: Staphylococcus aureus; assay: Antibacterial activity against Staphylococcus aureus RN4220 assessed as growth inhibition at 8 ug/ml after 16 hrs by spectrophotometric analysis; details: RN4220, 16 h, read-out: GI; method in brief: as §1
[6] = system: Escherichia coli; assay: Antibacterial activity against Escherichia coli DH5alpha assessed as growth inhibition at 0.125 ug/ml after 16 hrs by spectrophotometric method; details: DH5[alpha], read-out: GI; method in brief: as §1
[7] = system: Bacillus subtilis; assay: Antibacterial activity against Bacillus subtilis 168 assessed as growth inhibition at 0.1 ug/ml after 16 hrs by spectrophotometric analysis; details: subsp. subtilis str. 168, 16 h, read-out: GI; method in brief: as §1
[8] = system: Escherichia coli; assay: Antibacterial activity against Escherichia coli DH5alpha assessed as growth inhibition at 0.5 ug/ml after 16 hrs by spectrophotometric method; details: DH5[alpha], read-out: GI; method in brief: as §1
[9] = system: Staphylococcus aureus; assay: Antibacterial activity against Staphylococcus aureus RN4220 assessed as growth inhibition at 4 ug/ml after 16 hrs by spectrophotometric analysis; details: RN4220, 16 h, read-out: GI; method in brief: as §1
[10] = system: Bacillus subtilis; assay: Antibacterial activity against Bacillus subtilis 168 assessed as growth inhibition at 0.4 ug/ml after 16 hrs by spectrophotometric analysis; details: subsp. subtilis str. 168, 16 h, read-out: GI; method in brief: as §1
[11] = system: Pseudomonas aeruginosa; assay: Antibacterial activity against Pseudomonas aeruginosa PAO1 assessed as growth inhibition at 20 ug/ml after 16 hrs by spectrophotometric analysis; details: PAO1, 16 h, read-out: GI; method in brief: as §1
[12] = system: Escherichia coli; assay: Antibacterial activity against Escherichia coli DH5alpha assessed as growth inhibition at 0.0635 ug/ml after 16 hrs by spectrophotometric method; details: DH5[alpha], read-out: GI; method in brief: as §1
[13] = system: Escherichia coli; assay: Antibacterial activity against Escherichia coli DH5alpha assessed as growth inhibition at 50 ug/ml after 16 hrs by spectrophotometric method; details: DH5[alpha], read-out: GI; method in brief: as §1
[14] = system: Escherichia coli; assay: Antibacterial activity against Escherichia coli DH5alpha assessed as growth inhibition at 75 ug/ml after 16 hrs by spectrophotometric method; details: DH5[alpha], read-out: GI; method in brief: as §1
[15] = system: Staphylococcus aureus; assay: Antibacterial activity against Staphylococcus aureus RN4220 assessed as growth inhibition at 240 ug/ml after 16 hrs by spectrophotometric analysis; details: RN4220, 16 h, read-out: GI; method in brief: as §1
[16] = system: Staphylococcus aureus; assay: Antibacterial activity against Staphylococcus aureus RN4220 assessed as growth inhibition at 120 ug/ml after 16 hrs by spectrophotometric analysis; details: RN4220, 16 h, read-out: GI; method in brief: as §1
[17] = system: Staphylococcus aureus; assay: Antibacterial activity against Staphylococcus aureus RN4220 assessed as growth inhibition at 60 ug/ml after 16 hrs by spectrophotometric analysis; details: RN4220, 16 h, read-out: GI; method in brief: as §1
[18] = system: Escherichia coli; assay: Antibacterial activity against Escherichia coli DH5alpha assessed as growth inhibition at 40 ug/ml after 16 hrs by spectrophotometric method; details: DH5[alpha], read-out: GI; method in brief: as §1

| SMILES | inhibition of growth at 40 µg/mL [1] [%] | inhibition of growth at 10 µg/mL [2] [%] | inhibition of growth at 2 µg/mL [3] [%] | inhibition of growth at 0.2 µg/mL [4] [%] | inhibition of growth at 8 µg/mL [5] [%] | inhibition of growth at 0.125 µg/mL [6] [%] | inhibition of growth at 0.1 µg/mL [7] [%] | inhibition of growth at 0.5 µg/mL [8] [%] | inhibition of growth at 4 µg/mL [9] [%] | inhibition of growth at 0.4 µg/mL [10] [%] | inhibition of growth at 20 µg/mL [11] [%] | inhibition of growth at 0.0635 µg/mL [12] [%] | inhibition of growth at 50 µg/mL [13] [%] | inhibition of growth at 75 µg/mL [14] [%] | inhibition of growth at 240 µg/mL [15] [%] | inhibition of growth at 120 µg/mL [16] [%] | inhibition of growth at 60 µg/mL [17] [%] | inhibition of growth at 40 µg/mL [18] [%] |
| --- | --- | --- | --- | --- | --- | --- | --- | --- | --- | --- | --- | --- | --- | --- | --- | --- | --- | --- |
| O=C(NCC(=O)N1CCN(c2cc3c(cc2F)c(=O)c(C(=O)O)cn3C2CC2)CC1)OCc1ccccc1 | 45 | -14 | 45.7 | 16.2 | 70.8 | -2.17 | 18.5 | 2.25 | 50.3 | 94.2 | -1.56 | 1.86 | – | – | – | – | – | – |
| C[C@H](NC(=O)OCc1ccccc1)C(=O)N1CCN(c2cc3c(cc2F)c(=O)c(C(=O)O)cn3C2CC2)CC1 | 58.2 | -13.3 | 23.2 | 42.3 | 55.8 | -2.93 | 12.6 | -1.86 | 46.1 | 91.9 | -2.13 | -0.72 | – | – | – | – | – | – |
| O=C(NCCCC[C@H](NC(=O)OCc1ccccc1)C(=O)N1CCN(c2cc3c(cc2F)c(=O)c(C(=O)O)cn3C2CC2)CC1)OCc1ccccc1 | 84.2 | 87.1 | 39.3 | 12.7 | 62.9 | 4.12 | 9.59 | 38.9 | 51.6 | 40.4 | 89.7 | -0.2 | – | – | – | – | – | – |
| O=C(N[C@@H](Cc1ccccc1)C(=O)Nc1ccc(S(=O)(=O)Nc2ncccn2)cc1)OCc1ccccc1 | – | – | – | – | – | – | – | – | – | – | – | – | 0.05 | 3.46 | 29.1 | 18.2 | -8.23 | 0.39 |
| O=C(C[C@H](NC(=O)OCc1ccccc1)C(=O)Nc1ccc(S(=O)(=O)Nc2ncccn2)cc1)OCc1ccccc1 | – | – | – | – | – | – | – | – | – | – | – | – | 3.75 | 4.72 | 3.48 | -2.44 | -17.6 | 4.72 |
| O=C(O)c1cn(C2CC2)c2cc(N3CCNCC3)c(F)cc2c1=O [CIPROFLOXACIN] | 89.8 | 91.8 | 48.4 | – | 75.3 | 52.3 | 30.4 | 77 | 63.9 | 94.3 | 91 | 32.5 | – | – | – | – | – | – |
| Nc1ccc(S(=O)(=O)Nc2ncccn2)cc1 [SULFADIAZINE] | – | – | – | – | – | – | – | – | – | – | – | – | 8.11 | 6.44 | 18.1 | 2.17 | -6.47 | 2.66 |
